pEC50, pIC50: −log10 of the molar value.
Key:
[1] = biological target: T1, Cathepsin B (Homo sapiens, UniProt P07858); assay: Inhibition of human cathepsin B
[2] = biological target: T2, Cathepsin S (Homo sapiens, UniProt P25774); assay: Inhibition of human cathepsin S at 1 uM relative to control
In short: (§1)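 Human cathepsin S fluorometric kit assay, with compound incubated 30 min at room temperature at final 1% DMSO. […] Enzyme-control and test slopes were obtained by linear regression, and % relative inhibition was calculated per kit.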
Target sequence in this assay (P25774 115-331 limits assumed): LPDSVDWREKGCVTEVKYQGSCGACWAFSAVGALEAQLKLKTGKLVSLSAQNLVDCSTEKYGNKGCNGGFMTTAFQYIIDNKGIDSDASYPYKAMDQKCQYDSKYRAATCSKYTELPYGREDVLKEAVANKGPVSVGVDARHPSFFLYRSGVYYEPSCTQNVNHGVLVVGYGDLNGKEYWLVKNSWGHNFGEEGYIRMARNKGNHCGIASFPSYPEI

[3] = biological target: T2, Cathepsin S; assay: Inhibition of human cathepsin S; in short: as §1
Target sequence in this assay (P25774 whole entry): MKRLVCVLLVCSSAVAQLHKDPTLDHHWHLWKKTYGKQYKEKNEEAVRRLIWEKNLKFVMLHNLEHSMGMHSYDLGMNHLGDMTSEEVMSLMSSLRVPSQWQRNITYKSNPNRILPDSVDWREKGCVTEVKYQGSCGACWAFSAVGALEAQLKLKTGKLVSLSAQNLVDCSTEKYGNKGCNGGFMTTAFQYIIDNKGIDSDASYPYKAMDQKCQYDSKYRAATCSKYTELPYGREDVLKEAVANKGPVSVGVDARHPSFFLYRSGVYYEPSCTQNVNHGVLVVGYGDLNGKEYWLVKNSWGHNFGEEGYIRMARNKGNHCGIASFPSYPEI

[4] = biological target: T3, Procathepsin L (Homo sapiens, UniProt P07711); assay: Inhibition of human cathepsin L at 1 uM relative to control
Target sequence in this assay (P07711 114-333 limits assumed): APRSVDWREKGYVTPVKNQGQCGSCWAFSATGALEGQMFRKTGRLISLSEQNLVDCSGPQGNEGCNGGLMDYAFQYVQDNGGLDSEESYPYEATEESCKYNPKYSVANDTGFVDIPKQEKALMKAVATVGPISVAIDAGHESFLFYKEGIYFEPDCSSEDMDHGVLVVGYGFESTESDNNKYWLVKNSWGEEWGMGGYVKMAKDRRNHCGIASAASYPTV

[5] = biological target: T3, Procathepsin L; assay: Inhibition of human cathepsin L
Target sequence in this assay (P07711 whole entry): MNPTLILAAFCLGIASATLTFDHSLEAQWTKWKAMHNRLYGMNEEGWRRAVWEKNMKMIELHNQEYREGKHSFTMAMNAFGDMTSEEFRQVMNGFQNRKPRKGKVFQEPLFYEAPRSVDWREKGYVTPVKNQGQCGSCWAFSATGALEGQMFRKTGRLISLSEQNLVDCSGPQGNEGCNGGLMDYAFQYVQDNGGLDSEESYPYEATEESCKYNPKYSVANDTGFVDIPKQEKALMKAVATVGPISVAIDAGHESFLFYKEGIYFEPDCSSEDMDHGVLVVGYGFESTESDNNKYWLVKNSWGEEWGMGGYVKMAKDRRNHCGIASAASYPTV

[6] = Cytotoxicity against human A549 cells assessed as reduction in cell viability by CCK-8 assay; type: toxicity, cell-based
In short: (§2)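 Vero E6 or A549 cells were seeded at 1×10^4/well and left overnight. Compounds were added at final 50 and 200 μM in 0.5% DMSO for 24 h. CCK-8 absorbance was read at 450 nm, and viability was calculated relative to 0.5% DMSO-treated cells. Quadruplicate wells were run in one experiment, and CC50 was interpolated where possible.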

[7] = biological target: T1, Cathepsin B; assay: Inhibition of human cathepsin B at 1 uM relative to control
[8] = Cytotoxicity against human A549 cells assessed as reduction in cell viability by CellTiter-Glo assay; type: toxicity, cell-based
In short: as §2, with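 “Read-out” for “CCK-8 absorbance”, “CellTiter-Glo luminescence, with” for “read at 450 nm, and”, “viability” for “viability was”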

[9] = Cytotoxicity against African Green monkey Vero E6 cells assessed as reduction in cell viability by CellTiter-Glo assay; type: toxicity, cell-based, Vero C1008; details: chlorocebus sabaeus
In short: as §2, with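 “Read-out” for “CCK-8 absorbance”, “CellTiter-Glo luminescence, with” for “read at 450 nm, and”, “viability” for “viability was”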

[10] = system: SARS-CoV-2; assay: Antiviral activity against SARS-CoV-2 infected in African Green monkey Vero E6 cells assessed as reduction in viral plaques by plaque reduction assay; type: functional, organism-based; details: Severe acute respiratory syndrome coronavirus 2, Vero C1008
[11] = Cytotoxicity against African Green monkey Vero E6 cells assessed as reduction in cell viability by CCK-8 assay; type: toxicity, cell-based, Vero C1008; details: chlorocebus sabaeus; in short: as §2
[12] = system: SARS-CoV-2; assay: Antiviral activity against SARS-CoV-2 infected in African Green monkey Vero E6 cells assessed as reduction in viral plaques in presence of efflux inhibitor CP-100356 by plaque reduction assay; type: functional, organism-based; details: Severe acute respiratory syndrome coronavirus 2, Vero C1008
[13] = biological target: Replicase polyprotein 1ab (Severe acute respiratory syndrome coronavirus 2, UniProt P0DTD1); assay: Inhibition of SARS-CoV-2 3CL protease by FRET assay
[14] = Selectivity ratio, ratio of IC50 for inhibition of human cathepsin B to IC50 for inhibition of SARS-CoV-2 3CL protease
[15] = Selectivity ratio, ratio of IC50 for inhibition of human cathepsin S to IC50 for inhibition of SARS-CoV-2 3CL protease
[16] = Selectivity ratio, ratio of IC50 for inhibition of human cathepsin L to IC50 for inhibition of SARS-CoV-2 3CL protease
[17] = Stability of the compound in presence of glutathione by LC-MS/MS method; type: physicochemical
[18] = biological target: Replicase polyprotein 1ab (Severe acute respiratory syndrome coronavirus 2) (UniProt P0DTD1); assay: Reversible inhibition of SARS-CoV-2 3CL protease assessed as enzyme recovery measured after 4 hrs by dialysis method relative to control; set-up: scale not given: the % may be the effect or the level left
In short: (§3)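 SARS-CoV-2 3CLpro (final 2 μM) was preincubated with 20 μM inhibitor for 30 min at room temperature. Activity was compared with apo-enzyme dialysed under identical conditions.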

[19] = biological target: Replicase polyprotein 1ab (Severe acute respiratory syndrome coronavirus 2) (UniProt P0DTD1); assay: Reversible inhibition of SARS-CoV-2 3CL protease assessed as enzyme recovery measured after 3 days by dialysis method relative to control; set-up: scale not given: the % may be the effect or the level left; details: time 3.0 day; in short: as §3
[20] = Glutathione reactivity at pH 7.4 assessed as compound recovery measured after 24 hrs by LC-MS/MS method; type: physicochemical; details: glutathione solution, read-out: Activity
[21] = Inhibition of Enterovirus 71 3Cpro

SMILES	pIC50 [1]	inhibition [2] [%]	pIC50 [3]	inhibition [4] [%]	pIC50 [5]	CC50 [6] [µM]	inhibition [7] [%]	CC50 [8] [µM]	CC50 [9] [µM]	pEC50 [10]	CC50 [11] [µM]	pEC50 [12]	other results
COc1cccc2[nH]c(C(=O)N[C@@H](CC(C)C)C(=O)N[C@H](C#N)C[C@@H]3CCNC3=O)cc12	4.55	78	6.15	15	5.84	> 200	< 1	> 200	> 200	< 5.30	> 200		
CCOc1cccc2[nH]c(C(=O)N[C@@H](CC(C)C)C(=O)N[C@H](C#N)C[C@@H]3CCCNC3=O)cc12		74		< 1		> 200	< 1	> 200	> 200	5.32	> 200	6.92	
CC(C)C[C@H](NC(=O)[C@@H](NC(=O)[C@H](C)NC(=O)OCc1ccccc1)C(C)C)C(=O)N[C@H](C#N)CCC(N)=O													pIC50 [13]: 5.34
CC(C)C[C@H](NC(=O)OCc1ccccc1)C(=O)N[C@@H](C[C@@H]1CCNC1=O)C(O)S(=O)(=O)O (some centres not stated)	5.85	99	7.64	100	9.60	> 200	53	> 200	> 200		> 200		
COc1cc(Cl)cc2[nH]c(C(=O)N[C@@H](CC(C)C)C(=O)N[C@H](C#N)C[C@@H]3CCCNC3=O)cc12	4.74	72	6.40	37	6.33	> 200	< 1	> 200	> 200	5.66	> 200	6.63	
COc1cccc2[nH]c(C(=O)N[C@@H](CC(C)C)C(=O)N[C@@H](C[C@@H]3CCCNC3=O)C(=O)CO)cc12						> 200		> 200	> 200		> 200		
COc1cccc2[nH]c(C(=O)N[C@@H](CC(C)C)C(=O)N[C@H](C#N)C[C@@H]3CCCNC3=O)cc12	4.49	73	5.60	22	6.19	> 200	< 1	> 200	> 200	5.57	> 200	6.64	Ratio IC50 [14]: 2420; Ratio IC50 [15]: 189; Ratio IC50 [16]: 48; Stability [17]: Stable; Activity [18]: 10%; Activity [19]: 45%; remaining at 24 h [20]: ≥ 90%
COc1cc(Cl)cc2[nH]c(C(=O)N[C@@H](CC(C)(C)C)C(=O)N[C@H](C#N)C[C@@H]3CCCNC3=O)cc12		64		18		> 200	< 1	> 200	> 200	5.82	> 200	6.68	
CC(C)C[C@H](NC(=O)c1cc2c3c(ccc2[nH]1)CCO3)C(=O)N[C@H](C#N)C[C@@H]1CCCNC1=O		67		10		> 200	< 1	> 200	> 200	< 5.00	> 200		
CC(C)C[C@H](NC(=O)c1cc2c(OC(F)(F)F)cccc2[nH]1)C(=O)N[C@H](C#N)C[C@@H]1CCCNC1=O		67		8		90	< 1	90	> 100	5.59	> 100	6.46	pIC50 [13]: 7.86
Cc1cc(C(=O)N[C@@H](Cc2ccc(F)cc2)C(=O)N[C@H](C#N)C[C@@H]2CCCNC2=O)no1													pIC50 [21]: 4.83
COc1cccc2[nH]c(C(=O)N[C@@H](CC(C)C)C(=O)N[C@H](C=O)C[C@@H]3CCNC3=O)cc12	5.70		7.40	53	6.55	> 200		> 200	> 200		> 200		
